Assay [1] deals with Adenosine receptors; A1 & A2 (Rattus norvegicus) (UniProt P29276+P25099+P30543). Kind of assay: Selectivity ratio against Adenosine A1 and A2 Receptors, ratio of Ki. It is filed as protein assay. The essentials:
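Ratio of A2 Ki ([³H]NECA, rat striatum, 25 °C) to A1 Ki ([³H]CHA, whole rat brain membranes, 25 °C). Each Ki is a geometric mean from a single triplicate determination.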

Assay [2] has as its target T1, Adenosine receptor A1 (Rattus norvegicus, UniProt P25099).
T1 sequence (P25099 whole entry): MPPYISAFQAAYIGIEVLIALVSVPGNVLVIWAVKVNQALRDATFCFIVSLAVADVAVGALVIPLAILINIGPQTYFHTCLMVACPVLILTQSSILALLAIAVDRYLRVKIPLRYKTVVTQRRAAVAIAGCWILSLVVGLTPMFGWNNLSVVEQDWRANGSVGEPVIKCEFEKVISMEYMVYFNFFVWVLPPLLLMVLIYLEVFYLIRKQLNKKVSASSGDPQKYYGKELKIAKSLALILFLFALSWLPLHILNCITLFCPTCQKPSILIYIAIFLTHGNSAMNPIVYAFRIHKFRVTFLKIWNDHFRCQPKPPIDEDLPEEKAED
The assay is described as follows: Inhibition of [3H]CHA binding to Adenosine A1 receptor in whole rat brain membranes. Type of assay: cell membranes. The essentials: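 Whole rat brain membranes; [³H]CHA binding measured at 25 °C. Compounds from millimolar DMSO stocks diluted in water. Ki given as geometric mean ± standard error of a single determination run in triplicate.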

The target of a further assay is Adenosine A2 receptor (Rattus norvegicus, UniProt P29276+P30543). Kind of assay: Inhibition of [3H]NECA binding to Adenosine A2 receptor in rat brain striatum. It is filed as tissue-based. The essentials:
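[³H]NECA binding in rat brain striatum at 25 °C. Compounds from millimolar DMSO stocks diluted in water. Ki given as geometric mean ± standard error of a single determination in triplicate.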

Assay [3] addresses T1, Adenosine receptor A1. The assay is described as follows: Inhibition of [3H]CHA binding to Adenosine A1 receptor in rat cerebral cortical membranes. It is filed as cell membranes, Membrane. The essentials:
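Rat cerebral cortical membranes; displacement of [³H]CHA binding. Test compounds held as millimolar DMSO stocks, warmed to room temperature and diluted in water. Values from a single competition experiment, each concentration in triplicate.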

In general, Ki refers to a dissociation constant, usually derived from enzyme kinetics or from competition with a known ligand. A higher Ki goes with a looser hold on the target. Usually IC50 stands for the point on the concentration scale where inhibition reaches its midpoint. Read a high IC50 as lower potency.

Turning to `CCCOc1nc(N[C@H](CO)Cc2ccccc2)c2cnn(-c3ccccc3)c2n1` (stereo in doubt; 10b) [listing 1 of 2 here], the Selectivity ratio in assay [1] stood at 1.
For `CCCOc1nc(N[C@H](CO)Cc2ccccc2)c2cnn(-c3ccccc3)c2n1` (stereo in doubt; 10a) [listing 1 of 2 here], the figures for the inhibition constant (Ki) at Adenosine receptor A1 [2] and on Adenosine A2 receptor were 1.6 µM and 4.2 µM, respectively.
`COc1nc2c(cnn2-c2ccccc2)c(=O)n1C` yielded an IC50 at Adenosine receptor A1 [3] of 4.8 µM.
Still for that read-out and setting: the value for `Cn1c(=O)c2cnn(-c3ccccc3)c2n(C)c1=O` was 33 µM.
As for `CCCOC1=Nc2c(cnn2-c2ccccc2)C2=N[C@H](C)[C@@H](c3ccccc3)N12`, the inhibition constant Ki is 7.4 µM at Adenosine receptor A1 [2] and 11 µM at Adenosine A2 receptor. For the same molecule, in assay [1], the Selectivity ratio was found to be 1.5.
As for `CCCOC1=Nc2c(cnn2-c2ccccc2)C2=N[C@@H](C)[C@H](c3ccccc3)N12`, the values for the Ki on Adenosine receptor A1 [2] and on Adenosine A2 receptor were 33 µM and 45 µM, respectively. In addition, in assay [1], the Selectivity ratio came to 1.4.
Consider `CCCOC1=Nc2c(cnn2-c2ccccc2)C2=N[C@@H](Cc3ccccc3)CN12`, for which the Ki at Adenosine receptor A1 [2] was found to be 9.4 µM; at Adenosine A2 receptor, 3.3 µM. Further, the Selectivity ratio in assay [1] came to 0.35.
As for `CCCOc1nc(N[C@@H](CO)Cc2ccccc2)c2ncn(-c3ccccc3)c2n1`, the Ki at Adenosine receptor A1 [2] stood at 0.44 µM; at Adenosine A2 receptor it was 30 µM. Besides, the Selectivity ratio in assay [1] is 68.
Take `CCCOc1nc(N[C@H](C)[C@@H](O)c2ccccc2)c2cnn(-c3ccccc3)c2n1`: the Ki at Adenosine receptor A1 [2] was 1 µM; on Adenosine A2 receptor it was 0.31 µM. The Selectivity ratio in assay [1] stood at 0.31.
Take `CCCOC1=Nc2c(ncn2-c2ccccc2)C2=N[C@@H](Cc3ccccc3)CN12`: on Adenosine A2 receptor, the inhibition constant (Ki) is 1.6 µM. For the same molecule, the Selectivity ratio in assay [1] came to 0.18.
Turning to `CCCOC1=Nc2c(cnn2-c2ccccc2)C2=N[C@H](Cc3ccccc3)CN12`, the figures for the Ki on Adenosine receptor A1 [2] and on Adenosine A2 receptor were 0.62 µM and greater than 100 µM, respectively. Besides, in assay [1], the Selectivity ratio was greater than 100.
With `CCCOc1nc(N[C@H](CO)Cc2ccccc2)c2cnn(-c3ccccc3)c2n1` (stereo in doubt; 10a) [listing 2 of 2 here], the Selectivity ratio in assay [1] amounted to 2.6.
On to `CCCOc1nc(N[C@@H](C)[C@H](O)c2ccccc2)c2cnn(-c3ccccc3)c2n1`, for which the Ki on Adenosine receptor A1 [2] was 6.3 µM; on Adenosine A2 receptor, 1.4 µM. In addition, the Selectivity ratio in assay [1] amounted to 0.22.
For the molecule `CCCOc1nc(N[C@H](CO)Cc2ccccc2)c2ncn(-c3ccccc3)c2n1`, the inhibitory constant (Ki) was 0.096 µM on Adenosine receptor A1 [2] and 5.6 µM on Adenosine A2 receptor. Besides, the Selectivity ratio in assay [1] is 58.
For the molecule `CCCOC1=Nc2c(ncn2-c2ccccc2)C2=N[C@H](Cc3ccccc3)CN12`, the Ki on Adenosine receptor A1 [2] is 3.2 µM; on Adenosine A2 receptor it was 72 µM. In addition, the Selectivity ratio in assay [1] stood at 22.
With `CCCOc1nc(N[C@H](CO)Cc2ccccc2)c2cnn(-c3ccccc3)c2n1` (stereo in doubt; 10b) [listing 2 of 2 here], the Ki on Adenosine receptor A1 [2] was found to be 0.35 µM; on Adenosine A2 receptor, 0.37 µM.
Consider `CCCn1c(=O)n(C)c(=O)c2cnn(-c3ccccc3)c21`, for which the IC50 at Adenosine receptor A1 [3] turned out to be 35 µM.

These data come from ChEMBL document CHEMBL1126275, “Conformationally restrained, chiral (phenylisopropyl)amino-substituted pyrazolo[3,4-d]pyrimidines and purines with selectivity for adenosine A1 and A2 receptors” (J Med Chem, 1992).
